# The list is not random: actives were taken first. Their share in the collection is about 4.8%.
# PAFAH1B2 FP inh: PAFAH1B2 enzyme inhibitors, primary screen, biochemical, fluorescence polarization, human; recombinant PAFAH1B2, FP-rhodamine activity probe; inhibition, % at 3.39 µM; 1.2% of 340,000 active; AID 492953, 2010;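 active = inhibition above the mean of all tested compounds plus 3 SD, cut at about 24% in these data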;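 also: 0% = enzyme with DMSO and 100% = wells lacking PAFAH1B2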
# Target sequence (P68402 whole entry, looked up): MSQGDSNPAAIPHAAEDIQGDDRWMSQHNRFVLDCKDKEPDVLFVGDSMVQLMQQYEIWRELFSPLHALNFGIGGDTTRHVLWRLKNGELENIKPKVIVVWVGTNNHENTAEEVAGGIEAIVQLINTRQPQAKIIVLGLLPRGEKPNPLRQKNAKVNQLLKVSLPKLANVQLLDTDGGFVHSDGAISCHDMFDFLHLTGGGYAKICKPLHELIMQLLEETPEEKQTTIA
# PAFAH2 inh: PAFAH2 enzyme inhibitors, primary screen, biochemical, fluorescence polarization, human | 0.99% of 340,000 active | recombinant PAFAH2, FP-rhodamine activity probe | inhibition, % at 3.39 µM | Platelet-activating factor acetylhydrolase 2, cytoplasmic (Homo sapiens), Q99487 | AID 492956, 2010;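 active = inhibition above the mean over all tested compounds plus 3 SD, cut at about 30% in these data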;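 also: inhibitors block probe labeling of enzyme so polarization drops; 0% = enzyme with DMSO and 100% = wells lacking PAFAH2 protein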
# UCH37 DUB inh: inhibitors of human UCH37 deubiquitinase, primary screen, biochemical, Ub-AMC cleavage, fluorescence | 0.33% of 330,000 active | inhibition, % (no concentration beside the values) | purified proteasome/UCH37;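 active = mean inhibition over replicate wells above about 20%, limit read from the data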;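 also: 0% = compound-free wells with enzyme and 100% = wells lacking proteasome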
#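 assay system = human UCH37 enzyme supplied as purified proteasome complex | amount = proteasome at 0.15 nM in the dispensed enzyme solution | schedule = 30 min compound-proteasome preincubation then 25 min substrate reaction, room temperature | measured by = fluorescence, ex 355 nm, em 460 nm | benchmarks = no-proteasome wells (full inhibition) and compound-free wells (no inhibition)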
# PAFAH1B3 FP inh: PAFAH1B3 enzyme inhibitors, primary screen, biochemical, fluorescence polarization, human | recombinant PAFAH1B3, FP-rhodamine probe | inhibition, % at 3.39 µM | 0.28% of 340,000 active | AID 492972, 2010;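 active = inhibition above the screen-wide average of all tested compounds plus 3 SD, cut at about 25% in these data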;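 also: 0% = enzyme with DMSO only and 100% = wells lacking PAFAH1B3 protein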
# Target sequence (Q15102 whole entry, looked up): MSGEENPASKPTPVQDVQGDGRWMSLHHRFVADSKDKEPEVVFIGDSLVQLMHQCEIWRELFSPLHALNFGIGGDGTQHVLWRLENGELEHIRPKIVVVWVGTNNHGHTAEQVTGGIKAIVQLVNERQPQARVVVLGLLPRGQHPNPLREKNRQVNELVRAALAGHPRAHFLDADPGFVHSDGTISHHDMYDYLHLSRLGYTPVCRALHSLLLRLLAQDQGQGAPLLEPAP
# NR3A LBD binder: binders of NR3A ligand-binding domain, primary screen, biophysical, differential scanning fluorimetry, uHTS | Glutamate receptor ionotropic, NMDA 3A (GRIN3A) ligand-binding domain | NR3A LBD differential scanning fluorimetry, Tm shift; 0% = protein alone, 100% = glycine-bound protein | Tm shift relative to glycine control, % at 25 µM | 2.5% of 340,000 active;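 active = melting temperature shift of at least 10% of the positive control shift, at one fixed dose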
# pPAFAH FP inh: pPAFAH enzyme inhibitors, primary screen, biochemical, fluorescence polarization, human; Platelet-activating factor acetylhydrolase (Homo sapiens), Q13093; recombinant pPAFAH, FP-rhodamine probe fluorescence polarization; inhibition, % at 3.39 µM; 1.5% of 330,000 active; AID 463082, 2010;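 active = inhibition above the mean inhibition across the screen plus 3 SD, cut at about 25% in these data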;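 also: inhibitors block binding of the rhodamine activity-based probe so polarization drops; 0% = enzyme with DMSO and 100% = wells lacking pPAFAH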
# * = called active by the depositor; . = not tested or not shown.
SMILES,PAFAH1B2 FP inh,PAFAH2 inh,UCH37 DUB inh,PAFAH1B3 FP inh,NR3A LBD binder,pPAFAH FP inh
c1coc(-c2ncc[nH]2)c1,0,4,0,6,3,-1
O=C(COc1ccc(NC(=O)c2cccs2)cc1)c1ccc(F)cc1,2,-5,1,-8,27*,-3
CC(=O)Nc1cccc(-c2cc(-c3c(Cl)cccc3Cl)no2)c1,0,-2,5,-2,-4,28*
NC(=NOC(=O)c1ccccc1[N+](=O)[O-])c1ccccn1,.,.,4,.,.,.
COc1ccc(NC(=O)c2ccc(-c3ccc(OC)cc3)s2)cc1,-9,-7,-16,-4,22*,3
Cc1nn(-c2ccccc2)c(Cl)c1C=NNC(=O)c1ccncc1,.,.,5,.,.,.
CC(/C=C/c1ccco1)=NNC(=O)C1COc2ccccc2O1 (stereo not given),.,.,10,.,.,.
Cc1ccc2nc(Cl)c(C=NNc3nc(C)cc(C)n3)c(=O)n2c1,.,.,-11,.,.,.
S=C(NCCSCc1ccc(Cl)c(Cl)c1)Nc1ccccc1,3,-9,0,4,22*,-4
COc1cc(C=NNC(=O)CSc2n[nH]c(=O)[nH]c2=O)cc(OC)c1O,.,.,3,.,.,.
CCOCCCNS(=O)(=O)c1ccc(NC(=O)c2ccc(OC)c([N+](=O)[O-])c2)cc1,6,0,2,1,17*,2
Cc1ccc(S(=O)(=O)NC2(C(F)(F)F)NC(=O)N(c3ccc(F)cc3)C2=O)cc1 (stereo not given),6,-5,4,1,-3,-3
O=[N+]([O-])c1ccc(NN=Cc2ccc(O)cc2)nc1,2,2,4,2,26*,.
COc1ccc2nc(C)cc(SCC(=O)N/N=C/c3ccc(O)c(O)c3)c2c1,2,19,.,11,-11,29*
CCC1=C(OC(=O)c2ccccc2)C(C)(C)C(c2ccccc2)OC1=O (stereo not given),4,4,3,3,14*,2
CNC(=S)NN=Cc1ccc(N2CCOCC2)s1,.,.,-7,.,.,.
NC(=NCCc1ccc(Cl)cc1)NS(=O)(=O)c1ccc(F)cc1,49*,0,4,10,-2,3
CCN1C(=O)C(CC(=O)Nc2ccc(F)cc2)N(Cc2ccc3c(c2)OCO3)C1=S (stereo not given),0,-2,2,8,28*,1
O=[N+]([O-])c1cccc(NN=Cc2ccc(N3CCOCC3)cc2)c1,.,.,6,.,.,.
COc1cc(C(=O)NN=Cc2ccccc2)c([N+](=O)[O-])c(OC)c1OC,.,.,1,.,.,.
Cc1cc(C(=O)NN=C/C=C/c2ccccc2[N+](=O)[O-])c(C)o1,.,.,8,.,.,.
COc1cc(C=NNC(=O)c2cccnc2)ccc1OC(=O)c1cccc(Br)c1,.,.,-8,.,.,.
COc1cc(OC)cc(-c2sc3ccc(OC)cc3c2-c2ccc(OCCN3CCOCC3)cc2)c1,-1,0,-12,0,11*,3
COC(=O)CC1=NC(=O)CS1,0,7,3,13,11*,3
COc1cc(C(=O)O[C@H]2CC(C)=CC[C@@]3(C)CC[C@@](O)(C(C)C)[C@H]23)ccc1O,34*,1,4,-3,-1,6
SMILES,PAFAH1B2 FP inh,PAFAH2 inh,UCH37 DUB inh,PAFAH1B3 FP inh,NR3A LBD binder,pPAFAH FP inh
NS(=O)(=O)c1ccc(CCNC(=O)c2ccc3nccnc3c2)cc1,8,7,0,4,-2,30*
CCc1nc(Nc2cccc(F)c2)c2oc3ccccc3c2n1,0,-3,-39,-2,12*,-3
C=CCNC(=O)c1onc(CSc2cccc(Cl)c2)c1C(=O)O,12,13,4,3,-2,5
Cn1c(N)c(C(=O)CSc2nn(-c3ccc(F)cc3)c(=S)s2)c(=O)n(C)c1=O,-21,-36,1,-30,31*,3
O=C(c1cccc(C(F)(F)F)c1)C1CCCN(C(=O)CN2CCOC2=O)C1 (stereo not given),2,-1,1,8,11*,2
COc1cc(NS(=O)(=O)c2cc3c(cc2C)NC(=O)CO3)cc(OC)c1,3,-2,8,1,-13,5
CCOC(=O)C(C)C(C)=NNC(N)=S (stereo not given),.,.,3,.,.,.
CN(C)C(CNC(=O)c1ccc(S(=O)(=O)Nc2ccccc2)cc1)c1ccco1 (stereo not given),2,1,0,6,0,29*
CCc1ccc(-c2cc(C(=O)N3N=C(C(F)F)CC3(O)C(F)F)c3ccccc3n2)cc1 (stereo not given),-9,-18,-11,-17,22*,-7
Cc1cccc(OCC(=O)NCC(=O)NN=Cc2cc(Br)ccc2OCc2ccccc2)c1,.,.,1,.,.,.
COc1cccc(C=Nn2c(-c3n[nH]c4c3CCC4)n[nH]c2=S)c1O,.,.,7,.,.,.
O=C(CSc1nc2c(sc3ccccc32)c(=O)n1CCO)NCc1ccco1,8,5,-15,5,0,10
CCOc1ccc2nc(N/C(N)=N/C(=S)Nc3cccc(OC)c3)nc(C)c2c1,-1,-6,-6,-4,14*,0
O=C1CC(SCCc2nc3ccccc3[nH]2)C(=O)N1c1ccc(Cl)cc1 (stereo not given),32*,-7,-1,1,-6,2
COc1cccc(NC(=O)C(C)(C)C)c1,3,4,2,7,0,8
Cc1ccc(SCC(=O)OCC(=O)NCCc2ccccc2)cc1,50*,4,-2,9,-1,28*
O=C(CCC(=O)N1CCN(S(=O)(=O)c2ccc(Cl)cc2)CC1)NC1CCCc2ccccc21 (stereo not given),26*,3,-3,-2,1,3
O=C(Nc1cccc(-c2cn3ccccc3n2)c1)c1cnccn1,5,7,4,5,1,-3
COc1cc(NC(=O)CN2C(=O)C(=O)N(C3CCCC3)C2=O)cc(OC)c1,-4,-2,1,5,-36,1
CCCn1c(N=Cc2ccc3c(c2)OCO3)nc2ccccc21,.,.,3,.,.,.
O=C(NCC(c1ccco1)N1CCCC1)c1cccc(NS(=O)(=O)c2ccccc2)c1 (stereo not given),8,2,1,4,2,6
CCc1nnc(NC(=O)c2cc(-c3ccccc3)nn2-c2ccccc2)s1,12,-4,3,5,0,2
CCOC(=O)Cn1cc(C=NN2C(=O)C3C4C=CC(C4)C3C2=O)c2ccccc21 (stereo not given),.,.,1,.,.,.
O=C(CNc1ccc2ccccc2c1)N/N=C/c1ccncc1,0,-6,.,1,-1,0
